Sampled rows, rich in hits. Any-hit rate of the full collection: about 0.59%.
OXTR agonist: agonists of human oxytocin receptor. CHO-OTR cells, Fluo-8 calcium fluorescence; normalized: DMSO 0%, oxytocin 100%. activation, % at 3 µM. hit rate 0.32% among 320,000. AID 2435;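 active = activation above the mean of all tested compounds plus 3 SD, cutoff set per screening run, cut at about 20% in these data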;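 note: peak over basal fluorescence ratio from a 100 s FLIPR kinetic read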
zfTRPN1 agonist: agonists of zebrafish TRPN1 channel; HEK293 zebrafish TRPN1-YFP, Fluo-8 calcium fluorescence; 100% = response to 87 µM carbachol; activation, % at 3 µM; hit rate 0.18% among 220,000; AID 1424;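 active = activation above its plate's cutoff, the mean activation of test wells on that plate plus 3 SD, cut at about 19% in these data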;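 note: 0% = DMSO alone and 100% = 87 µM carbachol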
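Material: zebrafish TRPN1-YFP in HEK293 cells; Doses: single test compound dose, 3 µM nominal, 0.3% DMSO; Timing: dye loading 1 h at 37 °C, then 30 min room temperature; Technique: intracellular calcium fluorescence with Fluo-8; Benchmarks: high carbachol 87 µM, low DMSO alone.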
OXTR potentiator: potentiates the human oxytocin receptor response. P30559. CHO-OTR cells, Fluo-8 calcium fluorescence, potentiator mode; 0% = oxytocin EC15, 100% = EC100. activation, % at 3 µM. hit rate 0.061% among 320,000;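 active = activation above that plate's cutoff, the mean activation of tested compounds plus 3 SD, cut at about 6.6% in these data, passing the limit was not always enough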;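 note: 100% uses oxytocin at 75 nM as the full agonist control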
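Material: CHO-OTR cells, human receptor; compound dosing: single dose, 3.0 µM nominal final compound concentration; schedule: 6 min compound pre-incubation at room temperature, 100 s kinetic read; measured by: kinetic Fluo-8 calcium fluorescence; read-out basis: % activation vs EC15 and EC100 oxytocin; controls: EC15 oxytocin alone as 0%, 75 nM oxytocin as 100%; replicates: singlicate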
V1R ag counter: counter-screen for oxytocin receptor agonists: human V1a receptor agonists; P37288; CHO-V1R cells, Fluo-8 calcium fluorescence, agonist mode; 0% DMSO, 100% 3 nM vasopressin; activation, % at 3 µM; hit rate 0.25% among 320,000;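 active = activation above the mean activation of all tested compounds plus 3 SD, per screening run, cut at about 20% in these data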;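 note: signal is peak over basal fluorescence ratio across a 100 second FLIPR read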
Target sequence (P37288 whole entry, looked up): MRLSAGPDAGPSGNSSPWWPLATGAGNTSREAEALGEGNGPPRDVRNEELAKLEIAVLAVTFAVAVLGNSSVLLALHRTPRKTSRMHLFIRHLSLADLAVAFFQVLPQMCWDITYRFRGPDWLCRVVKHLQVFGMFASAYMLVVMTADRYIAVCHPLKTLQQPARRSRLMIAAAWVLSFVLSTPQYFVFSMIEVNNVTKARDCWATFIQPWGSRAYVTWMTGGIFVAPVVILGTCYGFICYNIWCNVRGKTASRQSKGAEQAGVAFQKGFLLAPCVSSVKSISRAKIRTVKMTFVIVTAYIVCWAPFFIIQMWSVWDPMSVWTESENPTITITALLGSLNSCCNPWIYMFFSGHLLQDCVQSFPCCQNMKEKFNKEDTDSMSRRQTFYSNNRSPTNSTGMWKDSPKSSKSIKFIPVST
TRPML3 ag: agonists of human TRPML3 channel | hit rate 0.29% among 220,000 | HEK293 TRPML3-YFP, Fluo-8 calcium fluorescence; 100% = the carbachol control signal | activation, % at 3 µM | AID 1448;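 active = activation above its plate's cutoff, the mean activation of the plate's test wells plus 3 SD, cut at about 12% in these data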;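 note: 0% = DMSO only wells and 100% = carbachol wells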
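Test system: TRPML3-YFP stable HEK293 cells. Doses: single point at 3 µM. Incubation: dye loading 1 h 37 °C then 30 min ambient, 125 s read. Signal: Fluo-8 calcium dye fluorescence, ex 470-495, em 515-575 nm. Measure: percent activation from peak-to-basal fluorescence ratio, scaled between DMSO and carbachol.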
Starred values were filed as active, the others as inactive; · = not tested or not shown.

SMILES	OXTR agonist	zfTRPN1 agonist	OXTR potentiator	V1R ag counter	TRPML3 ag
FC(F)(F)c1cnc(NNC(=S)Nc2ccccc2Cl)c(Cl)c1	16.7	28.8*	-15.5	14.3	16.5*
Nc1ccc2nc3c(=O)n(CCc4ccccc4)c(=O)[nH]c3nc2c1	95.6*	90.8*	-21.5	69.3*	22.8*
CC(C)CCNC(=S)Nc1ccc([N+](=O)[O-])cc1	7.8	24.3*	-6.8	5.8	13.5*
CCCNC(=O)Cn1c(=O)/c(=C\c2ccc(-c3ccc([N+](=O)[O-])cc3)o2)s/c1=C\C(=O)C(C)(C)C	63.5*	16.1	-11.9	36.6*	3.1
COc1ccc(N=Nc2nc3cc(Br)c(Br)cc3n2C)c(OC)c1	10.0	24.8*	-7.1	6.6	19.6*
COc1ccc(C(=O)Nn2c(C)nc3ccccc3c2=O)cc1[N+](=O)[O-]	1.2	·	-9.8	0.9	·
Cc1cccc(C(=O)NC(=S)NNC(=O)c2cccs2)c1	35.8*	4.7	-8.1	25.8*	4.5
COc1ccc(C2=NO[C@@H]3C(=O)N(c4ccc5c(c4)OCCO5)C(=O)[C@H]23)cc1OC	6.3	-0.4	-0.8	4.2	0.8
COc1ccc(CC(=O)NC(C)C2COc3ccccc3O2)cc1OC (stereo not drawn)	0.9	0.7	-21.1	1.1	1.1
COc1cc(N2CCCC2)c(OC)cc1/C=C1/NC(=S)NC1=O	48.3*	60.5*	-9.4	36.4*	17.3*
O=C(NCc1ccccc1C(F)(F)F)c1cccc2c1C(=O)c1ccc(N3CCCCC3)cc1S2(=O)=O	24.5*	·	-11.1	24.8*	·
Cc1ccc(N/N=C(\C#N)C(N)=S)cc1C	17.1	24.2*	-32.9	14.4	13.3*
CCN(CC)C(=O)C1c2ccccc2Oc2ccccc21	47.6*	·	-7.7	64.0*	·
O=C(OCCN1C(=O)c2cccc3c(N4CCOCC4)ccc(c23)C1=O)c1cccc(Cl)c1	23.3*	5.7	-11.5	22.5*	7.4
COc1ccc(N2CCN(C(c3cccs3)C(C)NC(=O)C(=O)N3CCCC3)CC2)cc1 (stereo not drawn)	-1.1	·	-7.9	0.3	·
O/C(=C\c1nc2ccccc2[nH]1)c1cccs1	-0.7	·	-6.5	0.1	·
CCOc1ccc(/C=C2\CCCc3c2nc2ccccc2c3C(=O)O)cc1OC	100.2*	·	-17.3	134.8*	·
COc1ccccc1-n1c(=O)oc2ccc(Cl)cc2c1=O	11.8	24.1*	-19.7	11.5	11.5*
O=C(CCc1nc(-c2ccccc2F)no1)NCCc1ccccc1Cl	1.6	-0.6	-11.6	5.9	-0.1
N#C/C(=C/c1ccc(N2CCCCC2)o1)C(=O)Nc1ccc(Cl)cc1	197.2*	28.2*	-10.4	225.3*	38.8*
NC(CCCCc1ccccc1)c1cccc2ccccc12 (stereo not drawn)	21.1*	·	-16.3	3.5	·
Cc1nonc1C(=O)N1CCCC(Nc2ccc(C(C)C)cc2)C1 (stereo not drawn)	-1.3	·	-19.4	-0.5	·
CC(C)NS(=O)(=O)c1ccc(Oc2ncc(C(F)(F)F)cc2Cl)cc1	1.5	2.3	-23.0	5.5	0.9
CCOc1cccc(-c2c(C(=O)N/N=C/c3ccsc3)nnn2-c2nonc2N)c1	24.6*	·	-7.0	24.1*	·
CC(=O)c1cccc(NC(=S)NC(=O)Cc2ccc(Cl)cc2)c1	26.4*	·	-25.0	20.9*	·
SMILES	OXTR agonist	zfTRPN1 agonist	OXTR potentiator	V1R ag counter	TRPML3 ag
C#CCOCCOCCOCCNc1nc(N2CCN(C(=O)CCCCCCCCCCNC(=O)[C@H](CCCCN)n3cc(CCO)nn3)CC2)nc(N2CCN(C(=O)CCCCCCCCCCNC(=O)[C@H](CCCCN)n3cc(C[C@@H](C)CC)nn3)CC2)n1	6.1	·	-13.5	24.6*	·
Cc1cc(NC(=O)C(C)SCC(=O)OCc2ccc(Cl)cc2Cl)no1 (stereo not drawn)	-1.6	·	-5.0	-0.1	·
Cn1cccc1/C=N/n1c(-c2ccc(Cl)cc2Cl)n[nH]c1=S	25.8*	12.2	-23.4	21.1*	7.1
CCCN(C(=O)c1cc(S(=O)(=O)N(C)c2ccc(OCC)cc2)ccc1C)C1CCS(=O)(=O)C1 (stereo not drawn)	0.2	·	3.2	0.3	·
COc1cc(/C=C2\SC(=S)N(NC(=O)c3ccncc3)C2=O)ccc1O	9.8	13.3	-4.1	14.2	7.0
O=C(Sc1ccc(Cl)cc1)c1ccccn1	-1.6	·	-0.9	0.6	·
COc1ccc(S(=O)(=O)N2CCOCC2)cc1NC(=O)CN1C(=O)NC(C)(C2CC2)C1=O (stereo not drawn)	0.9	·	-2.6	0.1	·
COc1ccc(C(=O)NC(=S)NNC(=O)c2ccccc2C)cc1	58.5*	·	-21.5	60.1*	·
CCC1(c2ccc(F)cc2)NC(=O)N(CC(=O)Nc2ccccc2Cl)C1=O (stereo not drawn)	22.9*	·	-15.3	22.0*	·
CCOc1ccc(-c2c(C(=O)N/N=C/c3cccs3)nnn2-c2nonc2N)cc1	11.8	·	-0.5	13.9	·
CCOc1ccccc1/C=C\c1nc(O)c([N+](=O)[O-])c(=O)[nH]1	-1.2	·	-4.7	-0.1	·
CCN(CC)c1ccc(C2Nc3cccc4cccc(c34)N2)c(O)c1	32.0*	0.0	0.8	0.5	-0.6
CCOc1ccc(NC(=O)CN(C)C(=O)CCN2C(=O)C3CC=CCC3C2=O)cc1OCC (stereo not drawn)	0.0	·	-1.6	0.0	·
N#CC(C#N)=C(Nc1ccc(F)cc1)SCc1cccc(F)c1	11.4	24.8*	-8.4	11.5	20.8*
CCOc1cc(/C=C2\SC(=S)N(NS(=O)(=O)c3ccc(C)cc3)C2=O)ccc1O	13.5	·	-14.3	16.5	·
COc1ccc(S(=O)(=O)N2CCCOC2CNC(=O)C(=O)NCCc2ccco2)cc1 (stereo not drawn)	-1.0	·	-7.3	-0.2	·
CC1=CC2=NC(=O)/C(=C/c3coc4ccc(Cl)cc4c3=O)C(=N)N2O1	55.4*	53.0*	-19.1	33.5*	16.4*
Cc1ccc(S(=O)(=O)N2[C@@H](c3ccc(F)cc3)C(C(=O)O)=C[C@H]2CC2CCCC2)cc1	0.3	·	-6.2	0.8	·
CCOC(=O)CC1CCCCN1C(=O)c1cc(COc2cccc3cnccc23)on1 (stereo not drawn)	14.4	·	-10.0	14.4	·
COc1ccc(/C=N/NC(=O)c2nnn(-c3nonc3N)c2-c2cccs2)cc1OC	5.8	·	-8.9	11.3	·
CC(=O)c1ccc(-n2nnnc2SCC(=O)NC2CCCCC2)cc1	1.0	·	-2.9	1.4	·
Cc1cc(Cl)ccc1OC(C)C(=O)Nc1ccccc1N1CCOCC1 (stereo not drawn)	-2.3	46.0*	-10.5	0.5	176.9*
CN(CC(=O)NCc1ccccc1)CC(=O)Nc1ccc(Cl)c(C(F)(F)F)c1	23.1*	·	-10.4	20.9*	·
NC(=O)c1cc(Cl)ccc1OCC(=O)NC1CC1	1.7	·	1.4	1.2	·
O=C(O)CCCCCCCCCCP(=O)(c1ccccc1)c1ccccc1	1.4	1.7	-3.2	-0.2	0.8
